Active and inactive are the calls of the source. The rule behind the calls is not given here.
Experiments:
[1] = Toxicity in SCID mouse xenografted with MDA-MB-231 cells assessed as change in body weight at 40 mg/kg, po qd for 15 days and measured every 3 days; type: organism-based; details: in vivo, 360 h, dose 40 mg/kg/day, time 15 day
[2] = Tmax in Sprague-Dawley rat at 10 mg/kg, po administered via gavage by LC-MS analysis; type: ADME, organism-based; details: in vivo
[3] = Cmax in Sprague-Dawley rat at 10 mg/kg, po administered via gavage by LC-MS analysis; type: ADME, organism-based; set-up: route oral, dose 10 mg/kg; details: in vivo
[4] = biological target: Tyrosine-protein kinase receptor TYRO3 (Homo sapiens, UniProt Q06418); assay: Inhibition of human recombinant RSE (451 to end residues) using KVEKIGEGTYGVVYK as substrate incubated for 40 mins in presence of [gamma33P-ATP] by radiometric scintillation counting analysis
Outline: (§1)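 Radiometric kinase assay run as an external profiling service, with ATP at the Km of each kinase. IC50 values are means of two independent experiments.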

[5] = Inhibition of human recombinant EPHB2 A848S/K918E mutant (560 to end residues) using poly(Glu,Tyr)4:1 as substrate incubated for 40 mins in presence of [gamma33P-ATP] by radiometric scintillation counting analysis; outline: as §1
BT-474 = assay: Antiproliferative activity against human BT-474 cells assessed as reduction in cell viability incubated for 72 hrs by MTT assay; type: functional, cell-based; details: BT-474, 72 h
Outline: (§2)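 MTT viability assay. ATCC cell lines were grown in designated medium with 10% FBS at 37 °C, 5% CO2. Cells seeded at 1500−30000 per well and incubated 24 h, then exposed to compound (0−10 μg/mL) for 72 h. MTT added for 2−4 h. Formazan dissolved in DMSO (adherent) or acidified SDS overnight (suspension), absorbance read at 570 nm. Triplicates; IC50 calculated.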

PC-9 = assay: Antiproliferative activity against human PC-9 cells assessed as reduction in cell viability incubated for 72 hrs by MTT assay; type: functional, cell-based; details: PC-9, 72 h; outline: as §2
MV4-11 = assay: Antiproliferative activity against human MV4-11 cells assessed as reduction in cell viability incubated for 72 hrs by MTT assay; type: functional, cell-based; details: MV4-11, 72 h; outline: as §2
MDA-MB-231 [6] = assay: Induction of apoptosis in human MDA-MB-231 cells assessed as necrotic cells at 0.01 uM incubated for 24 hrs by annexin V-FITC and propidium iodide staining based flow cytometry analysis (reference value: 0.2 %); type: functional
MDA-MB-231 [7] = assay: Induction of apoptosis in human MDA-MB-231 cells assessed as early apoptotic cells at 0.01 uM incubated for 24 hrs by annexin V-FITC and propidium iodide staining based flow cytometry analysis (reference value: 2 %); type: functional
MDA-MB-231 [8] = assay: Induction of apoptosis in human MDA-MB-231 cells assessed as live cells at 0.03 uM incubated for 24 hrs by annexin V-FITC and propidium iodide staining based flow cytometry analysis (reference value: 96.95 %); type: functional
[9] = biological target: Proto-oncogene tyrosine-protein kinase Src (Homo sapiens) (UniProt P12931); assay: Inhibition of Src in human MDA-MB-231 cells assessed as reduction in phosphorylation of Src incubated for 20 hrs by Western blot analysis; type: cell-based
Outline: (§3)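 MDA-MB-231 cells treated with a series of concentrations for 20 h at 37 °C. Cells washed with ice-cold saline and lysed in RIPA buffer with protease cocktail. Lysates cleared at 12000 rpm for 10 min at 4 °C and protein quantified by Bradford. Equal protein separated by SDS-PAGE, transferred to PVDF and probed with antibodies.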

MDA-MB-231 [10] = assay: Inhibition of MEK phosphorylation in human MDA-MB-231 cells at 0.01 to 0.3 uM incubated for 20 hrs by Western blot analysis; type: cell-based; details: dose 0.01-0.3 µM; outline: as §3
MDA-MB-231 [11] = assay: Inhibition of ERK phosphorylation in human MDA-MB-231 cells at 0.01 to 0.3 uM incubated for 20 hrs by Western blot analysis; type: cell-based; details: dose 0.01-0.3 µM; outline: as §3
MDA-MB-231 [12] = assay: Inhibition of Fra1 phosphorylation in human MDA-MB-231 cells at >0.03 uM incubated for 20 hrs by Western blot analysis; type: functional, cell-based; details: dose microM >0.03, time 20.0 hrs; outline: as §3
MDA-MB-231 [13] = assay: Antitumor activity against human MDA-MB-231 cells xenografted in SCID mouse assessed as tumor growth inhibition administered orally once daily for 21 days and measured every 3 days; type: functional; details: dose 10-40 mg/kg/day, time 21.0 day
Outline: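 SCID mice (5−6 weeks) injected subcutaneously with 100 μL of cells at 5 × 10^7/mL. At 150−200 mm3 mice randomized, 6 per group. Oral compounds given in water with 25% PEG400 plus 5% DMSO; paclitaxel given 10 mg/kg/week iv. Tumor volume a×b²/2 and body weight measured every 3 days. Inhibition rate (c−d)/c×100% against vehicle control.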

[14] = Toxicity against SCID mouse xenografted with human MDA-MB-231 cells assessed as change in body weight at 10 to 40 mg/kg, po QD for 21 days and measured every 3 days; type: organism-based; details: in vivo, 504 h, dose 10-40 mg/kg/day, time 21 day
Outline: (§4)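 Exponential-phase cells washed and injected subcutaneously (5 × 10^6 cells in 100 μL) into 5–6-week SCID mice. At 150–200 mm3, mice randomised to groups of 6. Oral dosing daily in water with 25% PEG400 and 5% DMSO; paclitaxel 10 mg/kg weekly by tail vein. Body weight measured every 3 days and side effects checked daily.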

[15] = Toxicity against SCID mouse xenografted with human MDA-MB-435 cells assessed as change in body weight at 10 to 40 mg/kg, po QD for 21 days and measured every 3 days; type: organism-based; details: in vivo, 504 h, dose 10-40 mg/kg/day, time 21 day; outline: as §4
Mus musculus = assay: In vivo inhibition of MEK in SCID mouse xenografted with human MDA-MB-231 cells assessed as reduction in phosphorylation of MEK in tumor tissue at 40 mg/kg, po QD for 21 days by immunohistochemical analysis; type: functional, organism-based; details: dose 40.0 mg/kg/day, time 21.0 day
Outline: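 Tumors taken from xenografted SCID mice dosed orally at 40 mg/kg/q.d. or given control; mice euthanized at set times. Tumors formalin-fixed and paraffin-embedded, stained by immunohistochemistry for phospho-proteins, and imaged by light microscopy.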

Danio rerio = species: Danio rerio; assay: Antiangiogenesis activity in EGFP-labelled zebrafish embryo assessed as reduction in formation of major cranial vessel at 1.25 to 5 uM incubated for overnight by fluorescence microscopic analysis; type: functional, organism-based; details: dose 1.25-5 µM
Outline: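 Transgenic FLK:EGFP zebrafish kept at 28 °C, pH 7.2−7.4, 14 h light/10 h dark. Embryos at 30 hpf incubated overnight with compound at 1.25, 2.5 or 5 μM beside a blank control. Fish anaesthetized, then vessels imaged by fluorescence microscopy.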

[16] = Acute toxicity in Sprague-Dawley rat assessed as histopathological changes in heart at 100 mg/kg, po administered as single dose measured after 24 hrs by H and E staining based light microscope analysis; type: organism-based; details: in vivo
Outline: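 Sprague-Dawley rats received a single oral dose of 100 mg/kg in sterile water with 25% (v/v) PEG400 plus 5% DMSO. Organs were examined by histology and immunohistochemistry for pathological changes. Behaviour and side effects were checked daily.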

MDA-MB-231 [17] = assay: Inhibition of Fra1 expression in human MDA-MB-231 cells at >0.03 uM incubated for 20 hrs by Western blot analysis; type: functional, cell-based; details: dose microM >0.03, time 20.0 hrs; outline: as §3

Chain of Tyrosine-protein kinase receptor TYRO3 (Q06418 whole entry): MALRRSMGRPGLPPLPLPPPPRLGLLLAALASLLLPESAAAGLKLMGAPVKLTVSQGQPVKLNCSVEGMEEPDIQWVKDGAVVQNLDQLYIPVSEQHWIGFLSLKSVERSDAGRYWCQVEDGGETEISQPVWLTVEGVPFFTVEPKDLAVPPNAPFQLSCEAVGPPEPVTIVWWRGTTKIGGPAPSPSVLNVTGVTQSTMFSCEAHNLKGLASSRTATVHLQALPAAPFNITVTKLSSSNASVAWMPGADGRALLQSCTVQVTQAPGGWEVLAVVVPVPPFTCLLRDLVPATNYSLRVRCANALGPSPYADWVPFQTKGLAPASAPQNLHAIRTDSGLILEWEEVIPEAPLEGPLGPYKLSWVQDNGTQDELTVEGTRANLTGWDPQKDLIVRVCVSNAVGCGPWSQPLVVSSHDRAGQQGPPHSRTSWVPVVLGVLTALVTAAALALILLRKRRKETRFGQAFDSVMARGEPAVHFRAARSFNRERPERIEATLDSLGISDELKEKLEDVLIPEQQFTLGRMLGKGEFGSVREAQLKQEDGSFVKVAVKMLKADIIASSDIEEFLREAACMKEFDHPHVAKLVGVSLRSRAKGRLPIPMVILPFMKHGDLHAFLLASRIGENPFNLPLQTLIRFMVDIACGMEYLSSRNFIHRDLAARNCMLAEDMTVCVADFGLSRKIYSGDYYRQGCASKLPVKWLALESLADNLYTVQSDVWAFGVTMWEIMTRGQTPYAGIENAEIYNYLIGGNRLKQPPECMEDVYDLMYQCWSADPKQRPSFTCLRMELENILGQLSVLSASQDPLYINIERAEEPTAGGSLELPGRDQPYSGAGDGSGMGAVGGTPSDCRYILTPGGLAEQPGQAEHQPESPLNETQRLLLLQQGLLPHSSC
Chain of Proto-oncogene tyrosine-protein kinase Src (Homo sapiens) (P12931 2-536 limits assumed): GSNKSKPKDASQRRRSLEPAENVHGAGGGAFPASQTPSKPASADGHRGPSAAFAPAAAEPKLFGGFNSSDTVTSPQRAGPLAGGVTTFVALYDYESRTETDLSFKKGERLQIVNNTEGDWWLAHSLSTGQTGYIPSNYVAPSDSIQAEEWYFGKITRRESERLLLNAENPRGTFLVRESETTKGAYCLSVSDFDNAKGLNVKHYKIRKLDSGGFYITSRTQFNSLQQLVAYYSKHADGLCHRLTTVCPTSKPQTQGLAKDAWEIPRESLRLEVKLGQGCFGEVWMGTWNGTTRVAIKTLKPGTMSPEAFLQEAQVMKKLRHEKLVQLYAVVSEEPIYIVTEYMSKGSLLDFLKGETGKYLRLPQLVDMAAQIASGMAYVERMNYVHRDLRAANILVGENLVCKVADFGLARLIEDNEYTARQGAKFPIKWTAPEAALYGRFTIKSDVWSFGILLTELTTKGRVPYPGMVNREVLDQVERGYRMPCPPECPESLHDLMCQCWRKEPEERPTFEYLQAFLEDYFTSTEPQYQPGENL

Compound `Cc1ccc(NC(=O)c2ccc(C)c(C(F)(F)F)c2)cc1C#Cc1nn([C@H]2CC[C@H](O)CC2)c2ncnc(N)c12` has an Activity [1] of 3.4%, a Tmax [2] of 4 h and a Cmax [3] of 143 ng/mL. The IC50 [4] was 351 nM, the IC50 [5] was 33 nM and the IC50 (BT-474) was over 10000 nM. The IC50 (PC-9) was 152 nM, the IC50 (MV4-11) was 138 nM and the Activity (MDA-MB-231 [6]) was 0.42%. The Activity (MDA-MB-231 [7]) was 5.05%, the Activity (MDA-MB-231 [8]) was 78.36% and the inhibition [9] was “Dose-dependent effect”. The inhibition (MDA-MB-231 [10]) was “Active”, the inhibition (MDA-MB-231 [11]) was “Active” and the inhibition (MDA-MB-231 [12]) was “Active”. For the same compound, the Activity (MDA-MB-231 [13]) was “Dose-dependent effect”, the Activity [14] was “Non-Toxic” and the Activity [15] was “Non-Toxic”. For the same compound, the inhibition (Mus musculus) was “Active”, the Activity (Danio rerio) was “inactive” and the Activity [16] was “Non-Toxic”. For the same compound, the inhibition (MDA-MB-231 [17]) was “Active”.

— ChEMBL document CHEMBL4765233, “From Lead to Drug Candidate: Optimization of 3-(Phenylethynyl)-1H-pyrazolo[3,4-d]pyrimidin-4-amine Derivatives as Agents for the Treatment of Triple Negative Breast Cancer” (J Med Chem, 2016)
